The values below come from ChEMBL document CHEMBL4513216, “Probing the Open Global Health Chemical Diversity Library for Multistage-Active Starting Points for Next-Generation Antimalarials” (ACS Infect Dis, 2020).

The nature of this data set: Toxicity liver stage against HepG2, at 10uM. The format is cell-based. Set-up: test concentration 10 uM, cell line HepG2-A16-CD81EGFP. The settings on record: human, HepG2-A16-CD81EGFP cells; read-out: INHIBITION
The essentials:
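Uninfected HepG2-A16-CD81EGFP cells, 3 × 10^3 per well, 1536-well, plated on prespotted compound at 10 μM final, parasite-free screening media added to match infected plates; puromycin 10 μM positive, DMSO 0.5% negative; run in parallel with 48 h PbLuc assay at 37 °C, 5% CO2; viability by CellTiter-Glo luminescence, normalized to controls.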
On to `COc1cccc(C(=O)N2CCC3(CCC(=O)N(C(C)C)C3)CC2)c1C`, for which the cytotoxicity at 10 µM was -3.21%.

For `c1cnc(N2CCOC3(COCCN(Cc4cc[nH]n4)C3)C2)nc1` (configuration not stated), the cytotoxicity at 10 µM was 11.8%.

Regarding `C1CC(c2nnc(CN3CCCC3c3noc(C4CC4)n3)o2)C1` (configuration not stated), the cytotoxicity at 10 µM is -7.77%.

Regarding `O=C(NCc1nnc2ccccn12)N1CCOC(c2ccsc2)C1` (configuration not stated), the cytotoxicity at 10 µM amounted to 0.305%.

On to `COc1ccccc1CC(C)(C)C(=O)NCC(=O)Nc1cccnc1`, for which the cytotoxicity at 10 µM is 9.21%.

As for `COCC(=O)N1CCCC(c2csc(NC(C)=O)n2)C1` (configuration not stated), the cytotoxicity at 10 µM was -17.2%.

Take `Cc1n[nH]c(C)c1CC(=O)NCc1ccccc1Cl`: the cytotoxicity at 10 µM was 9.87%.

As to `CCc1nnsc1C(=O)NCCCC(CC)(CC)C1OCCO1`, the cytotoxicity at 10 µM came out at 5.95%.

Consider `Cc1noc(CCCC(=O)N2CCCC2c2ccsc2)n1` (configuration not stated), for which the cytotoxicity at 10 µM was -3.02%.

Take `CCc1ccc2c(c1)C(CCNC(=O)Cc1cccc(F)c1)C(=O)N2` (configuration not stated): the cytotoxicity at 10 µM is -49.1%.

For `Cn1ccc(C(=O)NC2CCC23CCN(C(=O)c2ccccn2)CC3)c1` (configuration not stated), the cytotoxicity at 10 µM is -71.7%.

Turning to `CCCc1cc(C(=O)N(C)Cc2cccc3cnccc23)n(C)n1`, the cytotoxicity at 10 µM stood at 0.109%.

As for `Cc1nn(C)c(C)c1C(=O)N1CCN(C(=O)CC2CCCCC2)CC1`, the cytotoxicity at 10 µM is -2.55%.

For `N#Cc1cc(F)c(NCCc2cccnc2)c(F)c1`, the cytotoxicity at 10 µM is -68.5%.

Turning to `O=C(NCCc1ccn(-c2ccccc2)n1)N1CCCC(CO)C1` (configuration not stated), the cytotoxicity at 10 µM is -23.1%.

For the compound `COc1cc(CNC2CCN(c3ccccc3)C2)cc(OC)c1OC` (configuration not stated), the cytotoxicity at 10 µM turned out to be 3.96%.

With `CCCC(=O)N1CCN(c2cc(-n3cnc(C)c3C)nc(C)n2)CC1`, the cytotoxicity at 10 µM is -1.89%.

Turning to `CCc1nnc(N2CCN(c3ccccc3)C(=O)C2)o1`, the cytotoxicity at 10 µM is -8.74%.

`CC(=O)c1cc(CC(=O)NCc2ccc(CN(C)C)cc2)cs1`: the cytotoxicity at 10 µM was -11.3%.

On to `Cc1cccc(CN2CCc3ncnc(N4CCN(C)CC4)c3CC2)n1`, for which the cytotoxicity at 10 µM was -145%.

For the compound `Cc1ccc2nc(CN3CCN(C4CCCC4)C(=O)C3)cc(O)c2c1`, the cytotoxicity at 10 µM was -0.803%.

Regarding `Cc1cc2ncn(C(=O)N3CCOCC3)c2cc1C`, the cytotoxicity at 10 µM is -1.45%.

In the case of `CNC(=O)c1cc2c(nc1NCC(C)C)CCN(S(=O)(=O)C1CC1)CC2`, the cytotoxicity at 10 µM is -4.88%.

Take `CC1=C(C(=O)N2CCCC(Cn3cc(CO)nn3)C2)OCCO1` (configuration not stated): the cytotoxicity at 10 µM was 0.92%.

Turning to `Nc1nc2c(c(N3CCN(C(=O)c4cccs4)CC3)n1)CCCC2`, the cytotoxicity at 10 µM worked out at 7.9%.

With `Cc1ccc(-c2nn3c(nc2=O)-c2ccccc2NC3C(=O)O)cc1C` (configuration not stated), the cytotoxicity at 10 µM is 19.3%.

As for `O=S(=O)(c1c(Cl)nc2sccn12)N1CCC2(CCNCC2)C1`, the cytotoxicity at 10 µM is 6.11%.

For the compound `CC(NC(=O)c1cc(C(C)C)[nH]n1)C(=O)Nc1ccccc1` (configuration not stated), the cytotoxicity at 10 µM worked out at 10.8%.

For `Cc1cc(NCc2cccc(C#N)c2)ccc1C(=O)N(C)C`, the cytotoxicity at 10 µM was determined as 7.06%.

With `CC(=O)c1cc(C(=O)N2CC[C@H]3CC[C@@H](C2)N3C)c(=O)[nH]c1C`, the cytotoxicity at 10 µM turned out to be 11.4%.

In the case of `Cc1cccc(CN2Cc3ncn(C)c3C(COCC(=O)N(C)C)C2)n1` (configuration not stated), the cytotoxicity at 10 µM was found to be 4.56%.

As to `Cc1nc(C(C)C)sc1C(=O)NCC(C)(C)N1CCOCC1`, the cytotoxicity at 10 µM was -6.47%.

On to `Cc1nccn1Cc1nnc(C2CCCN(c3ncccn3)C2)n1C` (configuration not stated), for which the cytotoxicity at 10 µM was -3.09%.

With `CNC(=O)C1CCCN1C(=O)NCCCc1cccc(F)c1` (configuration not stated), the cytotoxicity at 10 µM was found to be 2.75%.

Regarding `CCS(=O)(=O)N1Cc2ccccc2CC1C(=O)OCc1cc(C)no1` (configuration not stated), the cytotoxicity at 10 µM is -13%.

In the case of `O=C(Cc1ccc2c(c1)CCO2)N1CCN(c2ccccn2)CC1`, the cytotoxicity at 10 µM is -13.6%.

`COC(=O)CC1c2cccnc2C(=O)N1Cc1ccccc1` (configuration not stated): the cytotoxicity at 10 µM was determined as 1.19%.

Regarding `CCOCC1CN(CC2CC2)Cc2nn(C)cc21` (configuration not stated), the cytotoxicity at 10 µM was -76%.

Consider `CCC(=O)N(CCN(C)C)Cc1ccc(F)c(F)c1`, for which the cytotoxicity at 10 µM is -4.38%.

Regarding `CN(Cc1cnn(C)c1)CC(O)c1ccc2c(c1)OCCCO2` (configuration not stated), the cytotoxicity at 10 µM is 2.85%.

With `COc1ccc(C(C)=O)cc1CN1CCn2cccc2C1C` (configuration not stated), the cytotoxicity at 10 µM was -6.62%.

For `O=C(CCN1CCCO1)NC1CCCN(CC2CCCCC2)C1` (configuration not stated), the cytotoxicity at 10 µM came to 7.3%.

For `O=C(CN1CCC(c2ccnn2CCO)CC1)NCc1ccco1`, the cytotoxicity at 10 µM stood at 1.68%.

Consider `C=C(C)CN(CC)C(=O)c1cc(C)ccc1NS(C)(=O)=O`, for which the cytotoxicity at 10 µM stood at 5.69%.

For `CC(C)(C)c1nc(CN(Cc2ccccc2Cl)C2CCCC2)no1`, the cytotoxicity at 10 µM came out at 3.25%.

In the case of `Cn1cc(-c2c(C#N)c(N)nc3c2CCc2[nH]ccc2-3)cn1`, the cytotoxicity at 10 µM is -4.37%.

In the case of `CN(C)Cc1ccnc(C2CN(Cc3nccs3)CCO2)n1` (configuration not stated), the cytotoxicity at 10 µM was -2.61%.

`CCc1ncc2c(n1)CN(CC(=O)NCCOc1ccccc1)CC2`: the cytotoxicity at 10 µM is -2.11%.

`CC(=O)N1CCc2[nH]c(=O)ccc2C1`: the cytotoxicity at 10 µM is 0.351%.

Regarding `O=C(Nc1ccc2c(c1)OC1(CCCC1)O2)c1ccc(=O)[nH]n1`, the cytotoxicity at 10 µM worked out at 0.887%.

Regarding `CN(C)CCCNC(=O)c1cc(Br)c2c(c1)OCCO2`, the cytotoxicity at 10 µM came out at 13.3%.

In the case of `CCCc1nc(NCc2c(C)nn(CCC)c2C)c2cnn(C)c2n1`, the cytotoxicity at 10 µM was 9.66%.

For `CCOC(=O)c1sc(NC(=O)c2cc(=O)c(OC)c[nH]2)nc1C`, the cytotoxicity at 10 µM was -57.1%.

Consider `CCn1cnnc1CNC(=O)NC(C)c1ccc(Cl)s1` (configuration not stated), for which the cytotoxicity at 10 µM was -23.1%.

Take `Cc1cc(C)n(CC2CCCN2C(=O)CCc2nccs2)n1` (configuration not stated): the cytotoxicity at 10 µM is -7.07%.

As to `CN(C)CC1CN(CCOc2cccc(C#N)c2)CCO1` (configuration not stated), the cytotoxicity at 10 µM was -9.63%.

Consider `CCOc1cc(C)ccc1NS(=O)(=O)c1cc(C)c(C(=O)O)s1`, for which the cytotoxicity at 10 µM was -6.44%.

Turning to `CSCCC(=O)N1C[C@@H](C)[C@](O)(C(C)C)C1`, the cytotoxicity at 10 µM turned out to be 0.68%.

Turning to `COC(=O)C(O)C1CCN(CCc2ccc(C)cc2)CC1` (configuration not stated), the cytotoxicity at 10 µM stood at 15.2%.

On to `CCC(=O)N1CCC2(COCc3c(C)nc(N(C)C)nc32)C1` (configuration not stated), for which the cytotoxicity at 10 µM was -31.5%.

As for `FC(F)(F)CCc1ccnc(NC2CCC(n3cnnc3)CC2)n1` (configuration not stated), the cytotoxicity at 10 µM was -6.71%.

As to `CS(=O)(=O)c1cccc(S(=O)(=O)NC(=O)CCC2CCCCC2)c1`, the cytotoxicity at 10 µM was determined as 0.848%.

Take `COc1ccccc1CCNC(=O)NCC(=O)Nc1cccnc1`: the cytotoxicity at 10 µM was -15.2%.

On to `Cc1cnn(CCNCc2csc(-c3ccsc3)n2)c1`, for which the cytotoxicity at 10 µM was -6.75%.

In the case of `O=C(c1ccc(F)cc1F)N1C[C@@H](O)[C@H](N2CCOCC2)C1`, the cytotoxicity at 10 µM was -1.37%.

Consider `c1cnc(NC[C@H]2OC[C@@H]3CCN(Cc4ccsc4)C[C@@H]32)nc1`, for which the cytotoxicity at 10 µM is -2.01%.

Turning to `CN(CCCc1ccccc1)C(=O)c1ccccc1NCC(=O)O`, the cytotoxicity at 10 µM was -6.96%.

As for `Cc1cc(C)n(CC2CCCN2C(=O)c2cccc(C#N)c2)n1` (configuration not stated), the cytotoxicity at 10 µM was -9.19%.

With `Cc1occc(=O)c1OCC(=O)N1CCN(c2cccc(Cl)c2)CC1`, the cytotoxicity at 10 µM was -1.18%.

As to `CSc1ccsc1C(=O)NC(C)c1ccc2c(c1)CCC(=O)N2` (configuration not stated), the cytotoxicity at 10 µM worked out at 1.28%.

For the compound `CCC(NC(=O)CNCC(F)(F)F)c1cc(F)ccc1F` (configuration not stated), the cytotoxicity at 10 µM was -4.56%.

For `Cc1cnc(N2CCCC3(CCN(Cc4csc(C)n4)C3=O)C2)nc1` (configuration not stated), the cytotoxicity at 10 µM was -5.15%.

As to `CN(C)CCO[C@H]1CN(C(=O)c2ccc[nH]2)[C@@H]2COC[C@H]12`, the cytotoxicity at 10 µM was determined as 5.06%.

As for `CC(C)(C)c1cnc(CN2CCC(CN3CCOCC3)CC2)o1`, the cytotoxicity at 10 µM amounted to 3.63%.

For the compound `Cc1cc(CN(C)Cc2ncc(-c3cccs3)o2)no1`, the cytotoxicity at 10 µM turned out to be 11%.

For `CCn1c(C2CCN(C(=O)c3cc(C4CC4)on3)CC2)nn(C)c1=O`, the cytotoxicity at 10 µM is -5.82%.

For the compound `COCCn1c(=O)n(Cc2cccc(F)c2F)c2cc(C(=O)O)ccc21`, the cytotoxicity at 10 µM was 9.15%.

`O=C1CC2(CCCC2)CC(=O)N1CCn1cnnc1`: the cytotoxicity at 10 µM was -0.54%.

Take `O=C(CC1CN(Cc2ccccc2)CCO1)Nc1ccccc1F` (configuration not stated): the cytotoxicity at 10 µM was -2.05%.

Regarding `CCNC(=O)C1CCN(Cc2ccc(C(=O)Nc3nnc(C)s3)cc2)C1` (configuration not stated), the cytotoxicity at 10 µM is -0.834%.

For the compound `COc1ccc(NC(=O)CCc2c(C)nc3cc(O)nn3c2C)cn1`, the cytotoxicity at 10 µM was -9.21%.

On to `Cc1noc(C)c1CCC(=O)N1CCN(CCn2cccn2)CC1`, for which the cytotoxicity at 10 µM was -24.2%.

With `CC(C)c1ncc2c(n1)CN(Cc1cccc(C(N)=O)c1)CC2`, the cytotoxicity at 10 µM was -9.17%.

`CNC(=O)N1CCN(C(=O)N(C)C)CC2(CC(=O)N(C)C2)C1` (configuration not stated): the cytotoxicity at 10 µM is 4.9%.

Regarding `CN(Cc1cccnc1)c1nccc(N2CCN[C@H]3CS(=O)(=O)C[C@H]32)n1`, the cytotoxicity at 10 µM is 5.82%.

With `CNc1nccnc1C1CN(Cc2ccc3[nH]ccc3c2)CCO1` (configuration not stated), the cytotoxicity at 10 µM was -2.52%.

Consider `CCn1cc(CN2CCN(C(=O)N3CCOCC3)CC2)cn1`, for which the cytotoxicity at 10 µM is -52.8%.

Regarding `CCN(Cc1ccco1)C(=O)Nc1cc(C(F)(F)F)c[nH]c1=O`, the cytotoxicity at 10 µM is -2.6%.

With `OC1(Cn2ccc3ncccc32)CCN(Cc2ccccn2)CC1`, the cytotoxicity at 10 µM was 5.33%.

Consider `Cc1ccoc1C1=NNC(=CN2CCn3c(C)nnc3C2)O1`, for which the cytotoxicity at 10 µM was -16.4%.

Take `CNC(=O)[C@@]12CCC3(CCN(C(=O)C(C)C)CC3)[C@@H]1CN(S(C)(=O)=O)C2`: the cytotoxicity at 10 µM was determined as 3.89%.

Consider `Cc1ccc(CCC(=O)N2CCCC(c3cc(C(N)=O)[nH]n3)C2)cc1` (configuration not stated), for which the cytotoxicity at 10 µM is -4.33%.

Turning to `CS(=O)(=O)NCc1cncc2c1CCN(C(=O)c1cccnc1)C2`, the cytotoxicity at 10 µM worked out at 5.12%.

On to `Cc1cnc2n(c1=O)C(CC(=O)NCc1ccc(Cl)cc1)CS2` (configuration not stated), for which the cytotoxicity at 10 µM was -5.55%.

In the case of `CC1(C(=O)N2CCN(c3cnccn3)CC2)CNCCO1` (configuration not stated), the cytotoxicity at 10 µM is 6.99%.

Take `CCN(CC)CC(=O)N1CCN(c2nc(C)cc(OC)n2)CC1`: the cytotoxicity at 10 µM was -10.4%.

As to `Cc1ccc(C2CSCCN2C(=O)c2cccs2)o1` (configuration not stated), the cytotoxicity at 10 µM came out at 3.82%.
